In ChEMBL document CHEMBL1153229, “The first synthetic agonists of FFA2: Discovery and SAR of phenylacetamides as allosteric modulators” (Bioorg Med Chem Lett, 2010):
Calls of active or inactive are those of the source. The calls are words filed in the database; no cut-off is given here.

Tests used:
Mus musculus = test: Reduction in plasma free fatty acid level in overnight fasted FFA2 knockout C57BL/6 mouse at 3 mg/kg, ip after 15 mins; type: functional, organism-based; design: dose 3 mg/kg
Procedure, shortened: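 Male-unspecified C57BL6 mice, wild type or FFA2 knockout, fasted overnight. Given compound or vehicle (10% dimethyl acetamide, 10% ethanol, 30% propylene glycol, 50% saline) ip at 10 ml/kg. Tail blood sampled before and 15 minutes after injection. Plasma FFA measured by enzymatic kit. Ten animals per group; t test.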

[1] = molecular target: T1, Free fatty acid receptor 2 (Homo sapiens) (UniProt O15552); test: Agonist activity at human FFA2 receptor expressed in CHO cells assessed as inhibition of forskolin-induced cAMP production relative to acetate; type: functional, cell-based
T1 sequence (whole entry): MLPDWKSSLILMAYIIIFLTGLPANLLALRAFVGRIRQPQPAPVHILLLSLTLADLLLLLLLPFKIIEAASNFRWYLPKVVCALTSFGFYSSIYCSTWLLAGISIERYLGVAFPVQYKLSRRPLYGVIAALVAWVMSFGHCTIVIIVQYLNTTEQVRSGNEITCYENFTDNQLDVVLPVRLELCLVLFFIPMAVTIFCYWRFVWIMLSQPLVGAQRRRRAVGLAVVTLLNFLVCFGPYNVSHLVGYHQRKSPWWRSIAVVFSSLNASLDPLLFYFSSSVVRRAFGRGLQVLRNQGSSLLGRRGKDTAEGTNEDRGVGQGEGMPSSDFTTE
Procedure, shortened: (§1)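 Suspended cells, 10,000 per well, in Hank's balanced salt solution with 25 mM HEPES and 0.01% (w/v) BSA. Stimulated with forskolin (5 μM final) plus serially diluted test ligands, room temperature for 30 min. Antibody and lysis reagents then added, followed by overnight dark incubation with detection solution. Luminescence read (RLU). Efficacy expressed relative to acetate. Means of four experiments.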

[2] = molecular target: T2, C-X-C chemokine receptor type 3 (Homo sapiens) (UniProt P49682); test: Agonist activity at CXCR3 up to 30 uM; type: functional
T2 sequence (whole entry): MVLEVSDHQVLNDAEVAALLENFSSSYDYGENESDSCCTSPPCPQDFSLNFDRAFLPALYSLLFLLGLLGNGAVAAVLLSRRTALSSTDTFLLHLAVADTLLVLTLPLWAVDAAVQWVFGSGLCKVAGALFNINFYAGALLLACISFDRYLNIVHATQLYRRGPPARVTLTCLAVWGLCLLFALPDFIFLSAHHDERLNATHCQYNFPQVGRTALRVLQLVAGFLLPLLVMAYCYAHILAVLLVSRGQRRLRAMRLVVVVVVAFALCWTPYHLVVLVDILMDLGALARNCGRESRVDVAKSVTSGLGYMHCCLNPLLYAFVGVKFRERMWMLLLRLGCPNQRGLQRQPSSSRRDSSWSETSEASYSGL

[3] = molecular target: C-X-C chemokine receptor type 4 (Homo sapiens) (UniProt P61073); test: Agonist activity at CXCR4 up to 30 uM; type: functional
Sequence of C-X-C chemokine receptor type 4 (Homo sapiens) (P61073 whole entry): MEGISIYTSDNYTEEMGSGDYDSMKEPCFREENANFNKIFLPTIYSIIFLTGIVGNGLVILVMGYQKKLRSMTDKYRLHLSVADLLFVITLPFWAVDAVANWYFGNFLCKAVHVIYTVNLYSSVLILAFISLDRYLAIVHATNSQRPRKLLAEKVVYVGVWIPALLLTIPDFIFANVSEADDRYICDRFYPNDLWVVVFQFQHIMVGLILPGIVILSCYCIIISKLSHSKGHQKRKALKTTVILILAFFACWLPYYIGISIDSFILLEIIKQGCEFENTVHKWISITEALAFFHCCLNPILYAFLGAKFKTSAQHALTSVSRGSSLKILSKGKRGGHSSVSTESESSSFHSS

[4] = molecular target: Free fatty acid receptor 1 (Homo sapiens) (UniProt O14842); test: Agonist activity at FFA1 receptor up to 30 uM; type: functional
Sequence of Free fatty acid receptor 1 (Homo sapiens) (O14842 whole entry): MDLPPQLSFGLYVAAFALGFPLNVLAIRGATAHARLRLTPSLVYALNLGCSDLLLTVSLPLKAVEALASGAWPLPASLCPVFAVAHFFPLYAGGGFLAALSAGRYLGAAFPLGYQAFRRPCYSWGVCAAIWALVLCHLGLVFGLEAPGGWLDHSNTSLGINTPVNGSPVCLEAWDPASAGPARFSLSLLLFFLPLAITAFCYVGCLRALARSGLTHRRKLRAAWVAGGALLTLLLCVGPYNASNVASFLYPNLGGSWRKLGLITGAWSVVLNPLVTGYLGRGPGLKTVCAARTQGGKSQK

Rattus norvegicus = test: Clearance in Sprague-Dawley rat at 0.5 mg/kg, iv; type: ADME, organism-based; design: dose 0.5 mg/kg, route intravenous; conditions: in vivo
Procedure, shortened: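 Male Sprague-Dawley rats dosed 0.5 mg/kg iv.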

[5] = molecular target: T3, Free fatty acid receptor 2 (Homo sapiens, UniProt O15552); test: Agonist activity at human FFA2 receptor expressed in CHO cells assessed as inhibition of forskolin-induced cAMP production; type: functional, cell-based; procedure, shortened: as §1
T3 sequence (O15552 whole entry): T1 sequence (whole entry)

CC(C)[C@H](C(=O)Nc1ncc(F)s1)c1ccc(Cl)cc1
Activity (Mus musculus): inactive
Efficacy [1]: 103%
Activity [2]: inactive
Activity [3]: inactive
Activity [4]: inactive
CL (Rattus norvegicus): 43.3 mL/min/kg
IC50 [5]: 500 nM
